# Experimental data: ChEMBL document CHEMBL4610092, “Cytotoxic Nitrogenated Azaphilones from the Deep-Sea-Derived Fungus Chaetomium globosum MP4-S01-7” (J Nat Prod, 2020)
# How the values were obtained:
# [1] = system: MGC-803; test: Cytotoxicity against human MGC803 cells assessed as reduction in cell viability measured after 72 hrs by CCK8 assay; type: functional, cell-based; settings: MGC-803, 72 h
# Outline: (§1)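 MGC803 or AGS cells (RPMI 1640, 10% FBS, 5% CO₂, 37 °C) plated at 3 × 10³ per well overnight, then exposed to 0.1–10 μM for 72 h. Viability was read by CCK8 absorbance at 450 nm, and IC₅₀ was calculated from the concentration series.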
# [2] = system: AGS; test: Cytotoxicity against human AGS cells assessed as reduction in cell viability measured after 72 hrs by CCK8 assay; type: functional, cell-based; outline: as §1
# [3] = system: MGC-803; test: Induction of apoptosis in human MGC803 cells measured after 48 hrs FITC-A/PE-A staining based flow cytometry; type: functional, cell-based
# [4] = system: AGS; test: Induction of apoptosis in human AGS cells measured after 48 hrs FITC-A/PE-A staining based flow cytometry; type: functional, cell-based
# [5] = system: MGC-803; test: Induction of apoptosis in human MGC803 cells assessed as viable cells at 0.2 uM measured after 48 hrs FITC-A/PE-A staining based flow cytometry (reference value: 94.89 to 96.41%); type: functional; settings: MGC-803, 48 h, read-out: Activity
# [6] = system: MGC-803; test: Induction of apoptosis in human MGC803 cells assessed as early apoptotic cells at 0.2 uM measured after 48 hrs FITC-A/PE-A staining based flow cytometry (reference value: 0.59 to 3.54%); type: functional
# [7] = system: MGC-803; test: Induction of apoptosis in human MGC803 cells assessed as late apoptotic cells at 0.2 uM measured after 48 hrs FITC-A/PE-A staining based flow cytometry (reference value: 0.9 to 2.18%); type: functional
# [8] = system: MGC-803; test: Induction of apoptosis in human MGC803 cells assessed as necrotic cells at 0.2 uM measured after 48 hrs FITC-A/PE-A staining based flow cytometry (reference value: 0.9 to 2.18%); type: functional
# [9] = system: MGC-803; test: Induction of apoptosis in human MGC803 cells assessed as viable cells at 0.5 uM measured after 48 hrs FITC-A/PE-A staining based flow cytometry (reference value: 94.89 to 96.41%); type: functional; settings: MGC-803, 48 h, read-out: Activity
# [10] = system: MGC-803; test: Induction of apoptosis in human MGC803 cells assessed as early apoptotic cells at 0.5 uM measured after 48 hrs FITC-A/PE-A staining based flow cytometry (reference value: 0.59 to 3.54%); type: functional
# [11] = system: MGC-803; test: Induction of apoptosis in human MGC803 cells assessed as late apoptotic cells at 0.5 uM measured after 48 hrs FITC-A/PE-A staining based flow cytometry (reference value: 0.9 to 2.18%); type: functional
# [12] = system: MGC-803; test: Induction of apoptosis in human MGC803 cells assessed as necrotic cells at 0.5 uM measured after 48 hrs FITC-A/PE-A staining based flow cytometry (reference value: 0.9 to 2.18%); type: functional
# [13] = system: MGC-803; test: Induction of apoptosis in human MGC803 cells assessed as viable cells at 1 uM measured after 48 hrs FITC-A/PE-A staining based flow cytometry (reference value: 94.89 to 96.41%); type: functional; settings: MGC-803, 48 h, read-out: Activity
# [14] = system: MGC-803; test: Induction of apoptosis in human MGC803 cells assessed as early apoptotic cells at 1 uM measured after 48 hrs FITC-A/PE-A staining based flow cytometry (reference value: 0.59 to 3.54%); type: functional
# [15] = system: MGC-803; test: Induction of apoptosis in human MGC803 cells assessed as late apoptotic cells at 1 uM measured after 48 hrs FITC-A/PE-A staining based flow cytometry (reference value: 0.67 to 0.82%); type: functional
# [16] = system: MGC-803; test: Induction of apoptosis in human MGC803 cells assessed as necrotic cells at 1 uM measured after 48 hrs FITC-A/PE-A staining based flow cytometry (reference value: 0.9 to 2.18%); type: functional
# [17] = system: AGS; test: Induction of apoptosis in human AGS cells assessed as viable cells at 0.2 uM measured after 48 hrs FITC-A/PE-A staining based flow cytometry (reference value: 92.05 to 93.85%); type: functional; settings: read-out: Activity
# [18] = system: AGS; test: Induction of apoptosis in human AGS cells assessed as early apoptotic cells at 0.2 uM measured after 48 hrs FITC-A/PE-A staining based flow cytometry (reference value: 1.77 to 2.91%); type: functional
# [19] = system: AGS; test: Induction of apoptosis in human AGS cells assessed as late apoptotic cells at 0.2 uM measured after 48 hrs FITC-A/PE-A staining based flow cytometry (reference value: 1.89 to 3.49%); type: functional
# [20] = system: AGS; test: Induction of apoptosis in human AGS cells assessed as necrotic cells at 0.2 uM measured after 48 hrs FITC-A/PE-A staining based flow cytometry (reference value: 1.35 to 2.69%); type: functional
# [21] = system: AGS; test: Induction of apoptosis in human AGS cells assessed as viable cells at 0.5 uM measured after 48 hrs FITC-A/PE-A staining based flow cytometry (reference value: 92.05 to 93.85%); type: functional; settings: read-out: Activity
# [22] = system: AGS; test: Induction of apoptosis in human AGS cells assessed as early apoptotic cells at 0.5 uM measured after 48 hrs FITC-A/PE-A staining based flow cytometry (reference value: 1.77 to 2.91%); type: functional
# [23] = system: AGS; test: Induction of apoptosis in human AGS cells assessed as late apoptotic cells at 0.5 uM measured after 48 hrs FITC-A/PE-A staining based flow cytometry (reference value: 1.89 to 3.49%); type: functional
# [24] = system: AGS; test: Induction of apoptosis in human AGS cells assessed as necrotic cells at 0.5 uM measured after 48 hrs FITC-A/PE-A staining based flow cytometry (reference value: 1.35 to 2.69%); type: functional
# [25] = system: AGS; test: Induction of apoptosis in human AGS cells assessed as viable cells at 1 uM measured after 48 hrs FITC-A/PE-A staining based flow cytometry (reference value: 92.05 to 93.85%); type: functional; settings: read-out: Activity
# [26] = system: AGS; test: Induction of apoptosis in human AGS cells assessed as early apoptotic cells at 1 uM measured after 48 hrs FITC-A/PE-A staining based flow cytometry (reference value: 1.77 to 2.91%); type: functional
# [27] = system: AGS; test: Induction of apoptosis in human AGS cells assessed as late apoptotic cells at 1 uM measured after 48 hrs FITC-A/PE-A staining based flow cytometry (reference value: 1.89 to 3.49%); type: functional
# [28] = system: AGS; test: Induction of apoptosis in human AGS cells assessed as necrotic cells at 1 uM measured after 48 hrs FITC-A/PE-A staining based flow cytometry (reference value: 1.35 to 2.69%); type: functional
# [29] = system: MGC-803; test: Induction of apoptosis in human MGC803 cells assessed as viable cells at 5 uM measured after 48 hrs FITC-A/PE-A staining based flow cytometry (reference value: 94.89 to 96.41%); type: functional; settings: MGC-803, 48 h, read-out: Activity
# [30] = system: MGC-803; test: Induction of apoptosis in human MGC803 cells assessed as early apoptotic cells at 5 uM measured after 48 hrs FITC-A/PE-A staining based flow cytometry (reference value: 0.59 to 3.54%); type: functional
# [31] = system: MGC-803; test: Induction of apoptosis in human MGC803 cells assessed as late apoptotic cells at 5 uM measured after 48 hrs FITC-A/PE-A staining based flow cytometry (reference value: 0.67 to 0.82%); type: functional
# [32] = system: MGC-803; test: Induction of apoptosis in human MGC803 cells assessed as necrotic cells at 5 uM measured after 48 hrs FITC-A/PE-A staining based flow cytometry (reference value: 0.9 to 2.18%); type: functional
# [33] = system: AGS; test: Induction of apoptosis in human AGS cells assessed as viable cells at 5 uM measured after 48 hrs FITC-A/PE-A staining based flow cytometry (reference value: 92.05 to 93.85%); type: functional; settings: read-out: Activity
# [34] = system: AGS; test: Induction of apoptosis in human AGS cells assessed as early apoptotic cells at 5 uM measured after 48 hrs FITC-A/PE-A staining based flow cytometry (reference value: 1.77 to 2.91%); type: functional
# [35] = system: AGS; test: Induction of apoptosis in human AGS cells assessed as late apoptotic cells at 5 uM measured after 48 hrs FITC-A/PE-A staining based flow cytometry (reference value: 1.89 to 3.49%); type: functional
# [36] = system: AGS; test: Induction of apoptosis in human AGS cells assessed as necrotic cells at 5 uM measured after 48 hrs FITC-A/PE-A staining based flow cytometry (reference value: 1.35 to 2.69%); type: functional
smiles,measurement,setting,value
CC[C@H](C)/C=C/C1=CC2=C(Cl)C(=O)[C@@]3(C)OC(=O)C(C(=O)[C@H](C)[C@@H](C)O)=C3C2=CN1CC=C(C)C,IC50,[1],2.7 µM
same,IC50,[2],6.5 µM
CCC(=O)C1=C2C3=CN(C/C=C(\C)CCC=C(C)C)C(/C=C/[C@@H](C)CC)=CC3=C(Cl)C(=O)[C@@]2(C)OC1=O,IC50,[1],2.2 µM
same,IC50,[2],1.2 µM
CC[C@H](C)/C=C/C1=CC2=C(Cl)C(=O)[C@@]3(C)OC(=O)C(C(=O)[C@@H](C)[C@@H](C)O)=C3C2=CN1CC=C(C)C,IC50,[1],3 µM
same,IC50,[2],2.9 µM
C/C=C(\C)C(=O)C1=C2C3=CN(C/C=C(\C)CCC=C(C)C)C(/C=C/[C@@H](C)CC)=CC3=C(Cl)C(=O)[C@@]2(C)OC1=O,IC50,[1],0.72 µM
same,IC50,[2],0.12 µM
CC(=O)O[C@H]1C(=O)[C@@]2(C)[C@H]([C@H](OC(=O)c3ccccc3)[C@]3(O)C[C@H](OC(=O)[C@H](O)[C@@H](NC(=O)c4ccccc4)c4ccccc4)C(C)=C1C3(C)C)[C@]1(OC(C)=O)CO[C@@H]1C[C@@H]2O [PACLITAXEL],IC50,[1],3.8 µM
CCC(=O)C1=C2C3=CN(CC=C(C)C)C(/C=C/[C@@H](C)CC)=CC3=C(Cl)C(=O)[C@@]2(C)OC1=O,IC50,[1],5.8 µM
same,IC50,[2],> 10 µM
C/C=C(\C)C(=O)C1=C2C3=COC(/C=C/[C@@H](C)CC)=CC3=C(Cl)C(=O)[C@@]2(C)OC1=O [CHAETOVIRIDIN E],IC50,[1],> 10 µM
same,IC50,[2],> 10 µM
C/C=C(\C)C(=O)C1=C2C3=CN(CC=C(C)C)C(/C=C/[C@@H](C)CC)=CC3=C(Cl)C(=O)[C@@]2(C)OC1=O,IC50,[1],6.8 µM
same,IC50,[2],2 µM
CC[C@H](C)/C=C/C1=CC2=C(Cl)C(=O)[C@@]3(C)OC(=O)C(C(=O)[C@H](C)[C@@H](C)O)=C3C2=CN1C/C=C(\C)CCC=C(C)C,IC50,[1],0.78 µM
same,IC50,[2],0.12 µM
same,Activity,[3],Dose-dependent effect
same,Activity,[4],Dose-dependent effect
same,viability at 0.2 µM,[5],96.1%
same,Activity,[6],2.79%
same,Activity,[7],0.41%
same,Activity,[8],0.7%
same,viability at 0.5 µM,[9],96.1%
same,Activity,[10],2.55%
same,Activity,[11],0.63%
same,Activity,[12],0.73%
same,viability at 1 µM,[13],85%
same,Activity,[14],1.33%
same,Activity,[15],6.91%
same,Activity,[16],6.78%
same,viability at 0.2 µM,[17],89.6%
same,Activity,[18],3.16%
same,Activity,[19],4.34%
same,Activity,[20],2.94%
same,viability at 0.5 µM,[21],88.1%
same,Activity,[22],3.49%
same,Activity,[23],5.54%
same,Activity,[24],2.92%
same,viability at 1 µM,[25],53.3%
same,Activity,[26],18.59%
same,Activity,[27],23.07%
same,Activity,[28],5.05%
same,viability at 5 µM,[29],6.51%
same,Activity,[30],0.25%
same,Activity,[31],91.5%
same,Activity,[32],1.74%
same,viability at 5 µM,[33],9.55%
same,Activity,[34],2.33%
same,Activity,[35],86.44%
same,Activity,[36],1.67%
CC[C@H](C)/C=C/C1=CC2=C(Cl)C(=O)[C@@]3(C)OC(=O)C(C(=O)[C@@H](C)[C@@H](C)O)=C3C2=CO1 [CHAETOVIRIDIN A],IC50,[1],> 10 µM
same,IC50,[2],> 10 µM
